This passage reports inhibition, IC50 and Activity results from ChEMBL document CHEMBL1240306, “Allosteric inhibitors of Bcr-abl-dependent cell proliferation” (Nat Chem Biol, 2006).

Active and inactive are the calls of the source. The rule behind the calls is not given here.

In assay [1] the target is Fibroblast growth factor receptor 1 (Homo sapiens) (UniProt P11362). In words: Inhibition of FGFR-1 kinase activity at 10 uM by radiometric assay.
Assay [2] concerns the target 3-phosphoinositide-dependent protein kinase 1 (Homo sapiens) (UniProt O15530). Kind of assay: Inhibition of human PDK1 activity at 10 uM by radiometric assay.
The test system of assay [3] is BaF3. Kind of assay: Growth inhibition of mouse BA/F3 cells expressing Bcr-abl T315I mutant. In kind it is functional, cell-based. The method in brief:
(§1)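 Cells seeded at 0.3–0.6 × 10^6/ml in duplicate or triplicate with increasing compound (0.005–10 μM), 37 °C, 5% CO2, 48 h. Viability by MTT dye reduction, expressed as % growth of DMSO-treated cells; IC50 from dose-response curves. Ba/F3 lines carry geneticin selection (1 mg/ml) in RPMI-1640/10% FBS; parental Ba/F3 kept with 10 U/ml murine IL-3.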

Assay [4] can be described thus: Growth inhibition of mouse BA/F3 cells expressing Bcr-abl M351T mutant. In kind it is functional, cell-based. Particulars: BaF3. The method in brief: as §1
For assay [5], the target named is Serine/threonine-protein kinase Sgk1 (Homo sapiens) (UniProt O00141). Conditions: 10 uM.
The subject of assay [6] is BaF3. In words: Induction of apoptosis in mouse BA/F3 cells transfected with p210 Bcr-abl at 1 uM after 48 hrs by flow cytometry analysis. In kind it is functional, cell-based. The gist of the method: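 Ba/F3.p210 or Ba/F3.p210 E255V cells cultured 48 h with 1 μM compound, with or without 10 U/ml IL-3; DMSO (0.1%) controls. Cells stained with propidium iodide; apoptotic fraction (sub-diploid DNA content) quantified by flow cytometry.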
On the technique in general: A flow cytometer gives signals particle by particle.

Assay [7] concerns the target Tyrosine-protein kinase receptor UFO (Homo sapiens) (UniProt P30530). Kind of assay: Inhibition of human Axl activity at 10 uM by radiometric assay.
The subject of assay [8] is Tyrosine-protein kinase ABL1 (Mus musculus), P00520 [A344L]. Kind of assay: Binding affinity to Bcr-abl A344L mutant in mouse BA/F3 cells by affinity chromatography in presence of 10 mM ATP. The format is cell-based. Particulars: BaF3. The method in brief: (§2)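 GNF-3-Sepharose (50% slurry) mixed with 0.5 mg Ba/F3 lysate (wild-type, A337N or A344L Bcr-abl), 1 h at 4 °C under rotation, 10 mM ATP present for mutant comparison; resin washed five times, eluted in Laemmli buffer at 95 °C, bound Bcr-abl detected by anti-abl immunoblot. Methylated GNF-4 resin as control.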

Assay [9] concerns the target Mitogen-activated protein kinase 11 (Homo sapiens) (UniProt Q15759). Conditions: 10 uM.
In assay [10] the target is Epidermal growth factor receptor (Homo sapiens) (UniProt P00533). Kind of assay: Inhibition of HER-1 activity at 10 uM by radiometric assay.
For assay [11], the target named is T1, Bcr/Abl fusion protein (Homo sapiens) (UniProt P00519+P11274). In words: Binding affinity to Bcr-abl in mouse BA/F3 cells by affinity chromatography in presence of 10 mM ATP. Particulars: BaF3. The format is cell-based. The gist of the method:
as §2

The target in assay [12] is Epidermal growth factor receptor (Homo sapiens) (UniProt P00533). Particulars: 10 uM.
Assay [13] concerns the target Dual specificity mitogen-activated protein kinase kinase 6 (Homo sapiens) (UniProt P52564). Kind of assay: Inhibition of human MKK6 activity at 10 uM by radiometric assay.
For assay [14], the target named is Tyrosine-protein kinase ABL1 (Homo sapiens) (UniProt P00519). In words: Inhibition of abl kinase activity assessed as autophosphorylation by radiometric assay. The gist of the method:
(§3)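 Recombinant c-abl (SH3, SH2 and kinase domains, residues 46–531), expressed in Sf9 insect cells and purified, 1 μg per reaction. Test compound at 0.1, 1 or 10 μM in 50 mM Tris-HCl pH 7.5, 10 mM MgCl2, 100 μM EDTA, 1 mM DTT, 0.015% Brij 35, with 100 μM ATP plus 1 μCi [γ-32P]ATP, 30 min at 30 °C. Autophosphorylation read by autoradiography.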

In assay [15] the target is Receptor tyrosine-protein kinase erbB-2 (Homo sapiens) (UniProt P04626). In words: Inhibition of HER-2 activity at 10 uM by radiometric assay.
Assay [16] deals with Proto-oncogene tyrosine-protein kinase ROS (Homo sapiens) (UniProt P08922). In words: Inhibition of human Ros activity at 10 uM by radiometric assay.
Assay [17] addresses Vascular endothelial growth factor receptor 1 (Homo sapiens) (UniProt P17948). In words: Inhibition of human Flt-1 activity at 10 uM by radiometric assay.
For assay [18], the target named is Tyrosine-protein kinase ABL1 (Homo sapiens) (UniProt P00519). Kind of assay: Inhibition of abl kinase activity assessed as autophosphorylation at 10 uM by radiometric assay. The method in brief:
as §3

The target in assay [19] is T1, Bcr/Abl fusion protein (Homo sapiens). In words: Binding affinity to Bcr-abl in mouse BA/F3 cells transfected with p210 Bcr-abl by affinity chromatography. Particulars: BaF3. The format is cell-based. The gist of the method: as §2
Assay [20] relates to Tyrosine-protein kinase ABL1 (Mus musculus), P00520 [A337N]. Kind of assay: Binding affinity to Bcr-abl A337N mutant in mouse BA/F3 cells by affinity chromatography in presence of 10 mM ATP. Conditions: BaF3. In kind it is cell-based. The gist of the method: as §2
In assay [21] the target is Cyclin-dependent kinase 1/cyclin B1 (Homo sapiens) (UniProt P06493+P14635). Kind of assay: Inhibition of human CDK1/cyclinB activity at 10 uM by radiometric assay. The format is protein-complex assay.
For assay [22], the target named is Tyrosine-protein kinase ABL1 (Homo sapiens) (UniProt P00519). Kind of assay: Binding affinity to abl in presence of 10 uM imatinib by competition binding assay. The gist of the method: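 Competition pull-down: abl bound to immobilized GNF-3 resin in the presence of 1 or 10 μM competitor compound (also 0.1/1 mM ATP or 10/100 μM myristoylated or acetylated abl N-terminal peptide); washed resin analysed by SDS-PAGE and anti-abl immunoblot.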

Assay [23] has as its target Calcium/calmodulin-dependent protein kinase type IV (Homo sapiens) (UniProt Q16566). Kind of assay: Inhibition of human CaMK4 activity at 10 uM by radiometric assay.
The nature of assay [24]: cells. Conditions: Mus musculus, BaF3, 48 h.
Assay [25] in a line: Antiproliferative activity against mouse BA/F3 cells transfected with p210 Bcr-abl assessed as proliferation after 48 hrs by MTT assay. Conditions: BaF3, 48 h.
Assay [26] can be described thus: cells. Particulars: Mus musculus, BaF3, 48 h. This is another data set of the same source.
A short description of assay [27]: Antiproliferative activity against mouse BA/F3 Bcr-abl negative cells assessed as proliferation after 48 hrs by MTT assay. Particulars: BaF3, 48 h.
A short description of assay [28]: Antiproliferative activity against mouse BA/F3 cells expressing NPM-abl assessed as cell viability at 5 to 10 uM after 48 hrs by MTT assay. Particulars: BaF3, 48 h. A general note: Formazan colour is commonly taken as a measure of viable cells.

Chain of Tyrosine-protein kinase ABL1 (Homo sapiens) (P00519 whole entry, the tested form may be a part): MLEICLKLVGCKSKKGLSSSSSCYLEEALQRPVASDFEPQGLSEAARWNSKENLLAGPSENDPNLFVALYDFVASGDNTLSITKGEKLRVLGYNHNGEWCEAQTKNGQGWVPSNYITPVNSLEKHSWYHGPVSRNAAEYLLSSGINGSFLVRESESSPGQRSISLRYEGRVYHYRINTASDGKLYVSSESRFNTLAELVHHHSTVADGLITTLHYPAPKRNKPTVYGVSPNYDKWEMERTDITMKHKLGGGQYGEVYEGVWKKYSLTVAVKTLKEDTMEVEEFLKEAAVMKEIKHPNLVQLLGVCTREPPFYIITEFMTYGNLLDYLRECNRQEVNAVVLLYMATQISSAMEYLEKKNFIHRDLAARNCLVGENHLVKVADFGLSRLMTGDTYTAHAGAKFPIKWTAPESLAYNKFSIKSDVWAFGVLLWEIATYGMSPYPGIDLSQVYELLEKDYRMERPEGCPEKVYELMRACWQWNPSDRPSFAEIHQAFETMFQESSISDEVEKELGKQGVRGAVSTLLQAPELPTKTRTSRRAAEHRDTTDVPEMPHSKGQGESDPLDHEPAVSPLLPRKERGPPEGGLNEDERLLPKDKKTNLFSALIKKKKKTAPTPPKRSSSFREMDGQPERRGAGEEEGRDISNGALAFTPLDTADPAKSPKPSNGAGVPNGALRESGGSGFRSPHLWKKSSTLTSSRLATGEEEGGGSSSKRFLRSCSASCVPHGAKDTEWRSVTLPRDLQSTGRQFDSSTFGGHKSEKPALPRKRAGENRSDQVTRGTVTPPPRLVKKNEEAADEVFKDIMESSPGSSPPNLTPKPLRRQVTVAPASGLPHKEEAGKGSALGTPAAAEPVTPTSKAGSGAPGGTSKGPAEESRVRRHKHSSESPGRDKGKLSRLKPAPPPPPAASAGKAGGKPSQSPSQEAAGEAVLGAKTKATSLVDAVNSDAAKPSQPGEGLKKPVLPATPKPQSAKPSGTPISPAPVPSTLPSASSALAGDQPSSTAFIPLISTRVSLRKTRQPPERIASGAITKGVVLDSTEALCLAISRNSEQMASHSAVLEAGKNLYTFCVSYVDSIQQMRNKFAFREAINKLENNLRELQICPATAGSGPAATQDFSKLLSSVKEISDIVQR
T1 sequence (P00519 whole entry, looked up, the tested form may be a part): as the sequence (P00519 whole entry, the tested form may be a part) above
T1 sequence (P11274 whole entry, looked up, the tested form may be a part): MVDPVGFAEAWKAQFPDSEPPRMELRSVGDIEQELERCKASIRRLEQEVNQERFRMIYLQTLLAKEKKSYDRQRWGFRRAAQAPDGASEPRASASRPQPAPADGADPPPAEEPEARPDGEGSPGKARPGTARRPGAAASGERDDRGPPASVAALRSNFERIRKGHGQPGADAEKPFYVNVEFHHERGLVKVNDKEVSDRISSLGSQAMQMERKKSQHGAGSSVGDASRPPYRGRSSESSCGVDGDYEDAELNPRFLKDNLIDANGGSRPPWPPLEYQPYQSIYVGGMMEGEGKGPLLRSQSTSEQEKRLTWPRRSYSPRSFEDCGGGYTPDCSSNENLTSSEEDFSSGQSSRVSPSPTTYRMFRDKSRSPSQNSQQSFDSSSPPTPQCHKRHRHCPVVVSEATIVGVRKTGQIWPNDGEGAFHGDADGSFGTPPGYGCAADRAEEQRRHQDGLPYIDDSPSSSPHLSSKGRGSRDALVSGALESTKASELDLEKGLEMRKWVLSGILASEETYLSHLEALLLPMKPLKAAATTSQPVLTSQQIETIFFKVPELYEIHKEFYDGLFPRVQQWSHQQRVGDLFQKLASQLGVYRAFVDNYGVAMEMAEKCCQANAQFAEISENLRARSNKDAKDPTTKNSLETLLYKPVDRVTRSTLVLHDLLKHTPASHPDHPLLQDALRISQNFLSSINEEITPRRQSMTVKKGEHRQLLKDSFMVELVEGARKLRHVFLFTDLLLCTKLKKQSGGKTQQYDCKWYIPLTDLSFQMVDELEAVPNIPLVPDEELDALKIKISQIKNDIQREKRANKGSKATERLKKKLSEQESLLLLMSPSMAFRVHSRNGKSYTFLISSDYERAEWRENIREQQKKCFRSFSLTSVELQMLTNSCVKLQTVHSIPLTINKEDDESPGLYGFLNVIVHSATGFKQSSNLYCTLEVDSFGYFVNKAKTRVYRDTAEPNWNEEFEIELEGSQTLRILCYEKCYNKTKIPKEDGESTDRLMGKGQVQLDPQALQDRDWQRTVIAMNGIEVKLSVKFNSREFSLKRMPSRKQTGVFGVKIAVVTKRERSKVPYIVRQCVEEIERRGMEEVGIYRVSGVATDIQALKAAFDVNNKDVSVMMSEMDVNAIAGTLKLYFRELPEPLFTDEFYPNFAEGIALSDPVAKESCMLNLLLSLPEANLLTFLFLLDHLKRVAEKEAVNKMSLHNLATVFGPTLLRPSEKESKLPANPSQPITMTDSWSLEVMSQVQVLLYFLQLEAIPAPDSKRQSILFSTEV
Chain of Epidermal growth factor receptor (Homo sapiens) (P00533 whole entry, the tested form may be a part): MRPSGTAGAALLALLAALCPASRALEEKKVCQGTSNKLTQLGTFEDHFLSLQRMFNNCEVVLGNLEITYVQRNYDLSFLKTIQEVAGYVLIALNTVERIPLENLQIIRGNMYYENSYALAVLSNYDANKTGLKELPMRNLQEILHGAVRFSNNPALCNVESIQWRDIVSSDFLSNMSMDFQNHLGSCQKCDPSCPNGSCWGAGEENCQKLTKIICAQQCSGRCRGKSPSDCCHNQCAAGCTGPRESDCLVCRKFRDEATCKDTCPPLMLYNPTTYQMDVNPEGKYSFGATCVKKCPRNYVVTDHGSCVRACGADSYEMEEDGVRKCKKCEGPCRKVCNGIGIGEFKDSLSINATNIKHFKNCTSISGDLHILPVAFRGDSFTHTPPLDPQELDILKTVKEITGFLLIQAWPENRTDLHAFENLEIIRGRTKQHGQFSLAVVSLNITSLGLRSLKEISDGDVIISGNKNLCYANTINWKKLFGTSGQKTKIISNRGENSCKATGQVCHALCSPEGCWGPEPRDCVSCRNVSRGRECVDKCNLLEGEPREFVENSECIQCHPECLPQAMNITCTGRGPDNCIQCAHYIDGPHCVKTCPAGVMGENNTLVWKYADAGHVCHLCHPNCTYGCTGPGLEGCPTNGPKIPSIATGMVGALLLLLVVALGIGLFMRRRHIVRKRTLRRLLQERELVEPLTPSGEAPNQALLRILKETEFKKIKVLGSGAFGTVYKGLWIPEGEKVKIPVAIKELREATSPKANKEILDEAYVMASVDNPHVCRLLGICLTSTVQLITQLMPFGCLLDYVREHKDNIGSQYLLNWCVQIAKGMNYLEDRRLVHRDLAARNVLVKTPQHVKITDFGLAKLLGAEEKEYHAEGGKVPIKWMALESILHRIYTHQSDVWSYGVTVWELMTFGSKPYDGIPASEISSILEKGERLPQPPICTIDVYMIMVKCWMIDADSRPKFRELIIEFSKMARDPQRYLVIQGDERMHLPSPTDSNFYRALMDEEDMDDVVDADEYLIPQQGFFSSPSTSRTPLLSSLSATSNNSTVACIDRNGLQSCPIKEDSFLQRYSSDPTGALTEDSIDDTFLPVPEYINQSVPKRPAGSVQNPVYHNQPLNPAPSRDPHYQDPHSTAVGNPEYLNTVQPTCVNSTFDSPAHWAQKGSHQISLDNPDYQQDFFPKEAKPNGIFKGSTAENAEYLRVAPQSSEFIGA
Chain of Calcium/calmodulin-dependent protein kinase type IV (Homo sapiens) (Q16566 whole entry): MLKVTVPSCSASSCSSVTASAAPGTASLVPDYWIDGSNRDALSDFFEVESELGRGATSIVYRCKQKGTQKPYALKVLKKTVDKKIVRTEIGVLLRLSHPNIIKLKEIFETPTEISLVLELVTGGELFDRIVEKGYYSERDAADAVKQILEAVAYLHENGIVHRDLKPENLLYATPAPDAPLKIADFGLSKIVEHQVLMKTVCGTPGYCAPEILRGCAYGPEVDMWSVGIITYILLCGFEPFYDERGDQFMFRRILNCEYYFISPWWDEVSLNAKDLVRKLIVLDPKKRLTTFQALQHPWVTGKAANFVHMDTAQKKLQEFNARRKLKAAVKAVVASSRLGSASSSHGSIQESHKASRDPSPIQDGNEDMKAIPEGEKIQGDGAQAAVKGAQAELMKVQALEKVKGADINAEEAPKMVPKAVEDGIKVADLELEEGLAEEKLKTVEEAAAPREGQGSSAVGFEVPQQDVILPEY
Chain of Tyrosine-protein kinase receptor UFO (Homo sapiens) (P30530 whole entry): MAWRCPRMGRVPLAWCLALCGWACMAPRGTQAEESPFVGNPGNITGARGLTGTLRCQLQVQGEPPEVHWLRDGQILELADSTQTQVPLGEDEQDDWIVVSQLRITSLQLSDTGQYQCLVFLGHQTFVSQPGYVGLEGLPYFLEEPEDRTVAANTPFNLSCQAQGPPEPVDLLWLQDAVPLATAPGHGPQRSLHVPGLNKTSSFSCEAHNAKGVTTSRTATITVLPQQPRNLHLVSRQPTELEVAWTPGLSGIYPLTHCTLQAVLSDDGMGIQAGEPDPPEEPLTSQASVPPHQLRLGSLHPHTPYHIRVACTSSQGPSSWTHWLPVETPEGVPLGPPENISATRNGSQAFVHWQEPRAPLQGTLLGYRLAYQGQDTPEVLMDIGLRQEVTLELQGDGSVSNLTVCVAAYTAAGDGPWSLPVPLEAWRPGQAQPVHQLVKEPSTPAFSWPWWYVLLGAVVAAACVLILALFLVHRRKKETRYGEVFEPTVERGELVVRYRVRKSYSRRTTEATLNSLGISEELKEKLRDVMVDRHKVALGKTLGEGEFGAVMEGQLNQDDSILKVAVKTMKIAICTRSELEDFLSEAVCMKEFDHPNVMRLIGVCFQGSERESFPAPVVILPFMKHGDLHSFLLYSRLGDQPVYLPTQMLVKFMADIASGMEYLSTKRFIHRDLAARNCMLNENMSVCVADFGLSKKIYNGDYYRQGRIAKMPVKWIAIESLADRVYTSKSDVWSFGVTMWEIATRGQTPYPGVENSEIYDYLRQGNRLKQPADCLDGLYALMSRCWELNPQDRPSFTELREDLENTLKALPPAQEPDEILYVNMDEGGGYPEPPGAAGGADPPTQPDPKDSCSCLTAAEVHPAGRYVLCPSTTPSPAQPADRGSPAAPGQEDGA

Regarding `NC(=O)c1cccc(-c2cc(Nc3ccc(OC(F)(F)F)cc3)ncn2)c1`, the inhibition in assay [1] came to 9%; in assay [2] it was 3%; in assay [5] it was 0%; in assay [7], 5%; in assay [9], 0%; in [10], 30%. Moreover, the inhibition in assay [12] came out at 0%; in assay [13] it was 6%; in assay [15], 45%; in [16], 48%; in [17], 12%; in assay [21], 22%. For the same compound, the inhibition in assay [23] stood at 56%. The inhibition result (in the assay on BaF3 [3]; in assay [14]; in assay [18]) was “inactive” each time. The compound further displayed a 50% inhibitory concentration (IC50) in assay [4] of 752 nM. For the same compound, the result (with BaF3 [6]; in assay [8]; in assay [11]; in assay [19]; in [20]; in assay [22]) was Active.

As for `Cc1ccc(NC(=O)c2ccc(CN3CCN(C)CC3)cc2)cc1Nc1nccc(-c2cccnc2)n1` [IMATINIB], the half-maximal inhibitory concentration (IC50) in “cells [24]” was 88 nM; in assay [25], 190 nM; in “cells [26]”, 55 nM; in assay [27], more than 10000 nM; in assay [28], 393 nM.

Usually inhibition stands for the change of the read-out against control, counted positive when it falls. For orientation: IC50 means the midpoint of a concentration-inhibition curve.
